Tests used:
[1] = target: T1, human FPR2 (Homo sapiens, UniProt P25090); test: BRET biosensor signaling, HEK293 cells expressing human FPR2; type: cell-based; conditions: Gαi1, Gαi2, Gαi3, GαoA, GαoB biosensors; FPR2 relative to FPR1
T1 sequence (P25090 1-351): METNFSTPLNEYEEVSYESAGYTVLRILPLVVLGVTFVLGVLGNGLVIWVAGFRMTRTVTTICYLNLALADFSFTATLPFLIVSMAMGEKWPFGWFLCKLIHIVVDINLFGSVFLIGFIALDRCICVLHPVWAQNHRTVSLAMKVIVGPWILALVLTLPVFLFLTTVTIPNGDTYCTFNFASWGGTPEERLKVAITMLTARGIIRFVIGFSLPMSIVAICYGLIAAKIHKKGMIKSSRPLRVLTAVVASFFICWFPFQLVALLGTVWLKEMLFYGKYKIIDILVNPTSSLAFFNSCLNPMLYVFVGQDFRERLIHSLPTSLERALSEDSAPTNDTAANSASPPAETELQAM
Method in brief: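 HEK293 cells transiently expressed human FPR1 or FPR2 with Gαi1, Gαi2, Gαi3, GαoA or GαoB BRET biosensors, and test compound was titrated. EC50 came from a nonlinear concentration-response curve fit. Selectivity ratio was FPR2 EC50/FPR1 EC50.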

[2] = tested on: HL-60 cells; test: Oxidative burst assay; type: cell-based, human
[3] = tested on: rat myocardial infarction (permanent coronary artery occlusion); test: Rat MI 5 days, immunohistochemistry of peri-infarct zone; type: in vivo; conditions: 1 mg/kg, 5 days post-artery ligation
[4] = tested on: isolated human whole blood; test: Human blood assay, cytokine and FPR2 mRNA expression; type: cell-based; conditions: for increase in IL-10 mRNA levels / increase in MCP-1 mRNA versus control: isolated human whole blood; for increase in IL-10 mRNA levels: average
[5] = tested on: rat myocardial infarction (permanent coronary artery occlusion); test: Rat MI permanent coronary artery occlusion, 6 weeks; type: in vivo; conditions: 1 mg/kg once per day
Method in brief: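 Male Sprague Dawley rats, 6-7 weeks old, had permanent coronary artery occlusion by suture under ketamine/xylazine and isoflurane anesthesia. They received test compound at 1 mg/kg once daily for 6 weeks. LV volumes were measured by echocardiography. Terminally, under isoflurane, a 2.5-F conductance catheter was placed in the LV via right carotid cutdown, with parallel-conductance correction.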

[6] = tested on: mouse myocardial infarction (permanent LAD ligation); test: Mouse MI early short-term treatment, histology and in situ hybridization; type: in vivo; conditions: 3 mg/kg, 3 days post MI
Method in brief: (§1)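 Male C57BL/6 mice, 10-12 weeks old, had the LAD permanently occluded by suture under ketamine/xylazine anesthesia and isoflurane ventilation. Test compound, 3 mg/kg, was given by oral gavage once daily, starting 24 hours post MI. Hearts were analyzed about 3 days after occlusion.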

[7] = tested on: rat myocardial ischemia-reperfusion injury; test: Rat ischemia-reperfusion study, 6 weeks; type: in vivo; conditions: 1 mg/kg, rat I/R
Method in brief: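 Male Sprague Dawley rats, 6-7 weeks old, underwent coronary ischemia-reperfusion and received test compound at 1 mg/kg for 6 weeks. Hearts were arrested in diastole, removed and mounted on a modified Langendorff apparatus. Passive LV pressure-volume relationships were recorded ex vivo.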

[8] = tested on: BioGel-elicited peritoneal macrophages; test: Zymosan phagocytosis assay; type: cell-based, mouse
[9] = tested on: mouse myocardial infarction (permanent LAD ligation); test: Mouse MI early short-term treatment, cardiac flow cytometry; type: in vivo; conditions: 3 mg/kg, 3 days post MI, mouse heart
Method in brief: as §1

[10] = target: T2, human FPR1 (Homo sapiens, UniProt P21462); test: BRET biosensor signaling, HEK293 cells expressing human FPR1; type: cell-based
T2 sequence (P21462 1-350): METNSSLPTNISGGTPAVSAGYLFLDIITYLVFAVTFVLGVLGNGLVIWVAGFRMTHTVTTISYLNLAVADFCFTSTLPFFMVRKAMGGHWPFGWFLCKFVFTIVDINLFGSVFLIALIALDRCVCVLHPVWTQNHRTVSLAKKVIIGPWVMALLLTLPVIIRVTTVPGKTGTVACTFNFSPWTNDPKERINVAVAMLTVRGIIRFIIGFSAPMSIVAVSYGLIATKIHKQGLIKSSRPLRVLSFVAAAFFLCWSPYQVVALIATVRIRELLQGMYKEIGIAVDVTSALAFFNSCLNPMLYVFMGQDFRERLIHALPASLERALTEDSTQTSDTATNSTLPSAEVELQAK

[11] = tested on: differentiated HL-60 cells; test: Chemotaxis assay; type: cell-based, human
Method in brief: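 In vitro chemotaxis toward test compound was measured in differentiated HL-60 cells: parental, FPR1-deficient and FPR2 KO lines. EC50 came from a nonlinear concentration-response curve.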

[12] = tested on: isolated human neutrophils; test: Apoptosis assay of isolated human neutrophils activated with SAA; type: cell-based; conditions: co-incubation with BMS-986235 and SAA, relative to SAA-only treatment
[13] = tested on: noninfarcted rats challenged with LPS; test: Acute LPS challenge in rat, IL-10; type: in vivo; conditions: 1 mg/kg
Method in brief: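 Adult male Sprague Dawley rats, 6-7 weeks old, without infarction, were dosed with test compound at 1 mg/kg and challenged with LPS. The read-out was IL-10 induction. Blood compound levels were taken 1.5 to 3 hours after dosing.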

[14] = tested on: mouse permanent coronary artery occlusion model; test: Mouse MI 28-day treatment, survival and histomorphometry; type: in vivo

**Q.** Which “selectivity ratios (FPR2 EC50/FPR1 EC50)” value [1] does the source give for `COc1cc(F)c([C@@H]2CNC(=O)[C@H]2NC(=O)Nc2ccccc2)c(F)c1` [BMS-986235, 1-((3S,4R)-4-(2,6-difluoro-4-methoxyphenyl)-2-oxopyrrolidin-3-yl)-3-phenylurea] here?
**A.** 164- to 614 fold

**Q.** What about the Ymax oxidative burst ([2]; HL-60 FPR1 KO line) of the same compound?
**A.** 38%

**Q.** What about the oxidative burst activity ([2]; HL-60 FPR2 KO line) of the same compound?
**A.** abolished

**Q.** What about the Ymax oxidative burst ([2]; HL-60 cells expressing both receptors) of the same compound?
**A.** 97%

**Q.** And the EC50 ([2]; Homo sapiens, HL-60, read-out: EC50 oxidative burst)?
**A.** 130 nM

**Q.** And the “myocardial CD206 levels at peri-infarct zone versus vehicle” value [3]?
**A.** relative increases

**Q.** What about the “myocardial IL-10 levels at peri-infarct zone versus vehicle” value [3] of the same compound?
**A.** relative increases

**Q.** What about the “increase in IL-10 mRNA levels” value ([4]; 0.1 μM) of the same compound?
**A.** 3 fold

**Q.** And the “increase in MCP-1 mRNA versus control” value ([4]; 1 μM)?
**A.** 28 fold

**Q.** What about the “increase in MCP-1 mRNA versus control” value ([4]; 10 μM) of the same compound?
**A.** 54 fold

**Q.** And the “increase in IL-10 mRNA levels” value ([4]; 10 μM)?
**A.** 6 fold

**Q.** What about the “induction of FPR2 mRNA” value ([4]; any concentration (0.01-10 µM)) of the same compound?
**A.** no significant induction

**Q.** What about the “induction of IL-6 mRNA” value ([4]; any concentration (0.01-10 µM)) of the same compound?
**A.** no significant induction

**Q.** What about the “induction of IL-8 mRNA” value ([4]; any concentration (0.01-10 µM)) of the same compound?
**A.** no significant induction

**Q.** And the “induction of TNFα mRNA” value ([4]; any concentration (0.01-10 µM))?
**A.** no significant induction

**Q.** And the “Infarct Wall Thickness, change vs vehicle” value [5]?
**A.** +38%

**Q.** What about the “LV End Diastolic Volume (echocardiography), change vs vehicle” value [5] of the same compound?
**A.** -26%

**Q.** What about the “LV End Systolic Volume (echocardiography), change vs vehicle” value [5] of the same compound?
**A.** -29%

**Q.** What about the “Scar Area, change vs vehicle” value [5] of the same compound?
**A.** -26%

**Q.** And the “arginase-1 mRNA within peri-infarct border zone, fold vs vehicle” value [6]?
**A.** +6.4 fold

**Q.** What about the “ex vivo LV pressure-volume curve vs vehicle” value [7] of the same compound?
**A.** left shifted

**Q.** What about the “reduction of LV volume at end-diastole” value [7] of the same compound?
**A.** 26%

**Q.** What about the “reduction of LV volume at end-systole” value [7] of the same compound?
**A.** 42%

**Q.** What about the “transmural thickness of the infarct wall relative to vehicle” value [7] of the same compound?
**A.** without altering

**Q.** And the “viable myocardium at the distal end of the MI” value [7]?
**A.** trend toward increased

**Q.** What about the “% Viable Myocardium across infarct wall, increase vs vehicle” value ([7]; Mid MI region) of the same compound?
**A.** 31%

**Q.** And the “% Viable Myocardium across infarct wall, increase vs vehicle” value ([7]; Proximal MI region)?
**A.** 31%

**Q.** What about the “phagocytosis response above control macrophages” value ([8]; FPR2 KO-derived peritoneal macrophages) of the same compound?
**A.** minimal response

**Q.** And the Ymax zymosan phagocytosis ([8]; WT-derived peritoneal macrophages)?
**A.** ~100%

**Q.** And the “number of total macrophages relative to vehicle” value [9]?
**A.** unchanged

**Q.** And the “BRET signal for Gα12 and Gα13” value [10]?
**A.** minimal to no increase

**Q.** What about the “concentrations at which chemotaxis attenuation was observed” value ([11]; HL-60 FPR1 KO, bell-shaped response) of the same compound?
**A.** > 120 nM

**Q.** And the enhancement in chemotaxis ([11]; HL-60 FPR2 KO line)?
**A.** no enhancement

**Q.** What about the “reduction of percentage of viable neutrophils” value [12] of the same compound?
**A.** 12%

**Q.** What about the IL-10 induction [13] of the same compound?
**A.** efficacious dose

**Q.** And the “mortality over the 4 week study” value ([14]; 3 mg/kg once a day oral)?
**A.** significant reduction

**Q.** What about the “reduction of infarct scar size relative to vehicle” value ([14]; 3 mg/kg, 4 weeks of treatment) of the same compound?
**A.** ~55%
